# Bioassay records from PubChem BioAssay.
# SENP8 block-1: blocks human SENP8 cleavage of Nedd8 substrate. Q96LD8. recombinant SENP8, Nedd8 substrate fluorescence. inhibition, % at 20 µM. actives 0.64% (n = 360,000). AID 602440; in the data active = inhibition mostly above about 40%, no sharp cut-off; inactive = mostly below about 27%
# SENP6 block: blocks the human protease SENP6. Q9GZR1. Recombinant SENP6 catalytic domain, aminoluciferin luminescence. inhibition, % at 10 µM. actives 1.8% (n = 330,000);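 active = inhibition above about 50% at the single tested dose, limit read from the data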;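 also: plate controls were DMSO wells with enzyme for no effect and DMSO wells lacking enzyme for full effect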
# Target sequence (Q9GZR1 628-1112 limits assumed): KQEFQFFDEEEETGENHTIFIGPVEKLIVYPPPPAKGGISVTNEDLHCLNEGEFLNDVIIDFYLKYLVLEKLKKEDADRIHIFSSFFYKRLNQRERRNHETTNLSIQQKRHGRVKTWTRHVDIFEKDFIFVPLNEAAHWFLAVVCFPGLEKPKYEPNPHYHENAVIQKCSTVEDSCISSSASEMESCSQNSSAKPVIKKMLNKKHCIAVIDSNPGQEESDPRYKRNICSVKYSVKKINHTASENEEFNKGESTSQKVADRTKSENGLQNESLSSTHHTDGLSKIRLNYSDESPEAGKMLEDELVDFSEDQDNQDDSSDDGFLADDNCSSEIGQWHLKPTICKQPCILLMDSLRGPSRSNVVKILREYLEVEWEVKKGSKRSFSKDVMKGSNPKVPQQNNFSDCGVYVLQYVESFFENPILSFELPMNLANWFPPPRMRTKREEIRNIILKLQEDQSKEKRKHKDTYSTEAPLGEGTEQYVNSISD
# SENP8 block-2: inhibitors of human SENP8 protease; Q96LD8; purified SENP8, Z-RLRGG-aminoluciferin cleavage, luminescence; inhibition, % at 10 µM; actives 1.2% (n = 330,000); AID 2540; in the data active = inhibition above about 50%
# HSP90 refold inh: HSP90 refolding inhibition in rabbit reticulocyte lysate; luciferase refolding luminescence, 3 h; inhibition, % at 5.6 µM; actives 0.91% (n = 290,000); AID 1789;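 active = inhibition above the screen-wide mean plus 3 SD, computed separately per campaign, cut at about 16% in these data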;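 also: 0% = DMSO wells and 100% = 60 µM geldanamycin wells; inhibitors lower the luminescence because luciferase stays unfolded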
# SENP7 block: blocks the human protease SENP7 | recombinant SENP7, Z-RLRGG-aminoluciferin luminescence, 40 min | actives 1.5% (n = 330,000) | AID 434973 | Q9BQF6 | inhibition, % at 5 µM;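 active = inhibition above about 50% at the single test dose, limit read from the data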;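 also: plate controls were DMSO with enzyme for no effect and no enzyme buffer wells for full effect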
# SENP1 FRET inh: SENP1 (human) catalytic domain inhibition | actives 0.21% (n = 360,000) | Q9P0U3 | recombinant SENP1 catalytic domain, CyPet-SUMO1-YPet FRET cleavage | inhibition, % at 10 µM;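 active = inhibition at least 30% at 10 µM, raw YFP signal under a set limit, fluorescence ratio 0.5 to 1.5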;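 also: 0% = enzyme with DMSO and 100% = no enzyme wells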
#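 Assay system – human recombinant His6-tagged SENP1 catalytic domain enzyme · Input – SENP1 enzyme, 20 pM final · Buffer or medium – Tris pH 8 buffer plus EDTA, NaCl, BME, BSA, NP40, catalase · Schedule – 50 min reaction at room temperature · Technique – FRET read of cyan and yellow fluorescence · Control set – no-enzyme wells low, DMSO-plus-enzyme wells high control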
# HSP90 confirm: HSP90 inhibition, confirmation assay; AID 1846; inhibition, % at 5.9 µM; actives 64% (n = 2,300); rabbit reticulocyte lysate, luciferase refolding luminescence, 3 h; shares compounds with HSP90 refold inh; in the data active = inhibition above about 18%;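 also: 0% = vehicle wells and 100% = reference inhibitor wells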
# FLuc counter: blocks native firefly luciferase in HSP90 counter-screen | shares compounds with HSP90 refold inh | purified native firefly luciferase, luminescence | inhibition, % at 5.9 µM | actives 48% (n = 2,300);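 active = inhibition above the mean inhibition of all tested sample wells plus 3 SD, cut at about 10% in these data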;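 also: 0% = DMSO with luciferase and 100% = wells lacking luciferase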
# SENP8 confirm: confirmation of human SENP8 protease inhibitors; actives 40% (n = 6,200); shares compounds with SENP7 block; inhibition, % at 12.5 µM; Recombinant SENP8, Z-RLRGG-aminoluciferin luminescence, 60 min;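 active = mean inhibition across replicates above about 50%, limit read from the data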
# SENP6 conf: confirmation of human SENP6 protease inhibitors. actives 58% (n = 6,200). inhibition, % at 12.5 µM. AID 488915. shares compounds with SENP7 block. recombinant SENP6, Z-RLRGG-aminoluciferin luminescence
# SENP7 conf: confirmation of human SENP7 protease inhibitors; actives 69% (n = 6,200); shares compounds with SENP7 block; recombinant SENP7, Z-RLRGG-aminoluciferin luminescence, 40 min; inhibition, % at 12.5 µM
# Casp3 select: caspase-3 inhibition (SENP selectivity assay) | shares compounds with SENP7 block | purified caspase-3, Z-DEVD-aminoluciferin luminescence, 60 min | AID 488918 | inhibition, % at 12.5 µM | actives 60% (n = 6,200);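 active = mean inhibition above about 50%, limit read from the data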;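 also: plate controls were enzyme with DMSO for no effect and wells without caspase-3 for full effect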
# Target sequence (P42574 28-227 limits assumed): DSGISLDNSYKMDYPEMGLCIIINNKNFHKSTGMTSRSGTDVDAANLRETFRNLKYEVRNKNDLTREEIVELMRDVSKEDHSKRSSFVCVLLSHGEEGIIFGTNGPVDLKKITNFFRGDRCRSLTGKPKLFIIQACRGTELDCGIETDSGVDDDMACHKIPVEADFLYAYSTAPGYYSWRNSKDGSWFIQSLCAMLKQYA
# SENP luc ctr: luminescence interference (SENP counter-screen) | shares compounds with SENP7 block | Pre-incubated SENP8/Z-RLRGG-aminoluciferin, luciferase luminescence interference | inhibition, % at 12.5 µM | actives 39% (n = 6,200) | AID 488919;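 active = mean inhibition above about 50% when retested at one dose, limit read from the data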;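 also: plate controls were DMSO wells with completed reaction for no effect and substrate without enzyme for full effect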
# * hit, by the source's call; i = inactive; nt = no result given. Shown are actives, neighbours in structure and some others; about 2.9% of the full set was active somewhere.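 The calls were made as follows, unless noted: active = mean inhibition above about 50% in the one-dose retest (limit read from the data); inactive = the rest.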
SMILES,SENP8 block-1,SENP6 block,SENP8 block-2,HSP90 refold inh,SENP7 block,SENP1 FRET inh,HSP90 confirm,FLuc counter,SENP8 confirm,SENP6 conf,SENP7 conf,Casp3 select,SENP luc ctr
CC(=O)Nc1cccc(-c2csc(C(C)(O)c3ccc(F)c(F)c3)n2)c1 (centres undefined),17,nt,nt,nt,nt,1,nt,nt,nt,nt,nt,nt,nt
Cc1cccc(N2CCN(C(=O)c3ccc(-n4cncn4)c([N+](=O)[O-])c3)CC2)c1C,5,-9,-2,-3,0,-22,nt,nt,nt,nt,nt,nt,nt
Cc1ccc(C(=O)O/N=C(\N)c2ccccn2)cc1C,19,98*,93*,61*,98*,5,71*,84*,95*,95*,101*,96*,86*
O=C(NCC1CCCO1)c1ccc(COc2ccc(F)cc2)o1 (centres undefined),19,-14,-5,3,2,-2,nt,nt,nt,nt,nt,nt,nt
Cc1c(C)c2ccc(OCC(=O)Nc3nccs3)cc2oc1=O,-389,56*,51*,58*,84*,1,73*,56*,6,9,33,42,2
Cc1ccc(N=Nc2ccc3ccccc3c2O)cc1,16,46,90*,59*,100*,6,77*,73*,6,7,1,2,7
Cc1cc2nc(-c3cccnc3SCC(=O)NCc3ccco3)[nH]c2cc1C,-290,84*,74*,18*,88*,-20,23*,7,91*,90*,98*,90*,86*
O=C1CCC/C=C/C[C@H](CC(=O)N(CCO)Cc2ccccc2)C(=O)N[C@@H](Cc2ccccc2)CO1,10,-18,1,nt,-4,0,nt,nt,nt,nt,nt,nt,nt
COc1ccc(-c2nc3ccccc3s2)cc1O,i,97*,95*,38*,100*,-3,78*,72*,98*,99*,102*,96*,98*
O=C(Nc1ccccc1)Nc1ccc(C(=O)N2CCCC2)cc1,12,97*,94*,22*,97*,1,43*,20*,96*,97*,102*,98*,74*
COc1cccc(-c2nnc(SCC(=O)NCc3ccc4c(c3)OCO4)n2Cc2ccco2)c1,24,1,-1,-8,-6,-5,nt,nt,nt,nt,nt,nt,nt
COc1ccc(N/C=C/C(=O)c2ccc(Cl)cc2)cc1,-12,-6,-13,3,43,-25,nt,nt,nt,nt,nt,nt,nt
Cc1ccn2cc(-c3cnoc3C)nc2c1,-228,1,-8,5,3,1,nt,nt,nt,nt,nt,nt,nt
Nc1nnn(-c2ccccc2)c1-c1ccccc1,0,-18,-5,nt,-15,0,nt,nt,nt,nt,nt,nt,nt
COCCNC(=O)c1c(N)n(-c2cccc(C)c2)c2nc3ccccc3nc12,-404,13,10,-1,9,-27,nt,nt,nt,nt,nt,nt,nt
CCOc1ccc(N=Cc2c(O)cc(C)oc2=O)cc1,-32,-18,-30,-1,-17,1,nt,nt,nt,nt,nt,nt,nt
Cc1cccc(C(=O)O/N=C(\N)c2ccccn2)c1,11,97*,91*,61*,98*,1,61*,83*,94*,95*,100*,96*,93*
COc1ccc(-c2nn(-c3ccccc3)cc2C(=O)O)cc1OC,5,-14,-6,6,-2,1,nt,nt,nt,nt,nt,nt,nt
Nc1nc(SCC(=O)N2CCCC2)[nH]c(=O)c1-c1ccccc1,24,-17,-3,1,1,0,nt,nt,nt,nt,nt,nt,nt
NNC(=O)Cc1cccc2ccc(Cl)cc12,20,nt,nt,nt,nt,4,nt,nt,nt,nt,nt,nt,nt
C/C(=N\OCc1cccc(C(=O)O)c1)c1ccc(Cl)cc1,21,97*,97*,71*,101*,-1,86*,87*,99*,100*,103*,97*,98*
O=C(NCc1ccccc1)C(c1ccccn1)N(C(=O)c1csnn1)c1ccccc1F (centres undefined),4,-2,5,-1,6,0,nt,nt,nt,nt,nt,nt,nt
COc1ccccc1NC(=O)CCN1C(=O)C2C3CCC(C3)C2C1=O (centres undefined),5,1,4,0,1,1,nt,nt,nt,nt,nt,nt,nt
O=[N+]([O-])c1ccc(NN=Cc2ccccc2O)nc1,-198,nt,nt,nt,nt,-33,nt,nt,nt,nt,nt,nt,nt
CC1=Nc2ccccc2N=C(NC(=O)c2ccccc2)C1c1ccc(Cl)cc1 (centres undefined),9,-2,-4,1,-11,1,nt,nt,nt,nt,nt,nt,nt
SMILES,SENP8 block-1,SENP6 block,SENP8 block-2,HSP90 refold inh,SENP7 block,SENP1 FRET inh,HSP90 confirm,FLuc counter,SENP8 confirm,SENP6 conf,SENP7 conf,Casp3 select,SENP luc ctr
COc1cc(OC)c(C(=O)OCC(=O)Nc2ccc(S(=O)(=O)N3CCOCC3)cc2)cc1OC,-22,3,-5,nt,10,3,nt,nt,nt,nt,nt,nt,nt
O=C(/C=C/Nc1ccc(F)cc1Br)c1ccccc1,-83,96*,94*,19*,100*,-19,89*,82*,31,43,36,75*,29
COc1ccc(OC)c(N/C=C/C(=O)c2ccccc2)c1,12,93*,95*,70*,101*,-28,92*,84*,100*,101*,104*,99*,95*
CCC(c1nnnn1-c1c(C)cccc1C)N1CCN(CCN2CCOCC2)CC1 (centres undefined),10,nt,nt,nt,nt,-2,nt,nt,nt,nt,nt,nt,nt
COc1ccc2cc3cc(C(=O)N4CCCCCC4)oc3nc2c1,-376,77*,79*,17*,87*,1,40*,22*,19,82*,97*,69*,-1
CC1CCc2nc(NC(=O)c3ccco3)sc2C1 (centres undefined),2,87*,79*,54*,80*,-2,82*,77*,88*,88*,98*,89*,46
COc1ccc(N2CCN(c3nccs3)CC2)cc1,15,-14,-5,1,-4,0,nt,nt,nt,nt,nt,nt,nt
COc1ccc(/C=N/Nc2ccc(C(=O)O)cc2)cc1OC,-269,95*,82*,35*,86*,1,44*,29*,89*,88*,99*,90*,83*
